Experimental data from ChEMBL document CHEMBL4689842, “EUbOPEN Chemogenomics Library wave 1” (2021).

Assays:
Format in all cases: toxicity, cell-based
U2OS [1] = experiment: Incucyte cell viability with U2OS; details: human, 10 µM, compound concentration 10 uM; further: filed as whole numbers so only -1 and 0 and 1 occur
U2OS [2] = experiment: Multiplex assay against U2OS; details: human
In short: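 Imaging took place on a CQ1 microscope at 37°C and 5% CO2 once compound had been added to live cells stained at seeding with Hoechst33342, BioTracker Green Microtubule Cytoskeleton Dye, MitoTracker Red and Annexin V Alexa Fluor 680. CellPathfinder machine-learning gating classed cells as Hoechst high-intensity objects or normal cells, classed normal cells as having healthy, pyknosed or fragmented nuclei, and classed pyknosed cells as mitotic or apoptotic. Tubulin, mitochondrial-mass and membrane-permeability phenotypes are per cents of the healthy-nucleus cells.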

Fibroblast = experiment: Incucyte cell viability with human fibroblast; details: 10 µM, compound concentration 10 uM; further: filed as whole numbers so only -1 and 0 and 1 occur
HEK-293T = experiment: Incucyte cell viability with HEK293T; details: human, 10 µM, compound concentration 10 uM; further: filed as whole numbers so only -1 and 0 and 1 occur
[3] = 0 h, replicate number 1, timepoint 0 hours
[4] = 6 h, replicate number 1, timepoint 6 hours
[5] = 12 h, replicate number 1, timepoint 12 hours
[6] = 18 h, replicate number 1, timepoint 18 hours
[7] = 24 h, replicate number 1, timepoint 24 hours
[8] = 12 h, 1 µM, compound concentration 1 uM, replicate 1
[9] = 12 h, 1 µM, compound concentration 1 uM, replicate 2
[10] = 12 h, 10 µM, compound concentration 10 uM, replicate 1
[11] = 12 h, 10 µM, compound concentration 10 uM, replicate 2
[12] = 24 h, 1 µM, compound concentration 1 uM, replicate 1
[13] = 24 h, 1 µM, compound concentration 1 uM, replicate 2
[14] = 24 h, 10 µM, compound concentration 10 uM, replicate 1
[15] = 24 h, 10 µM, compound concentration 10 uM, replicate 2

## CC(C)(C)c1cnc(CSc2cnc(NC(=O)C3CCNCC3)s2)o1 [BMS-387032]
U2OS [1]; [3]
  Growth Rate: 0
U2OS [1]; [4]
  Growth Rate: 1
U2OS [1]; 6 h, replicate number 2, timepoint 6 hours
  Growth Rate: 0
U2OS [1]; [5]
  Growth Rate: 0
U2OS [1]; [6]
  Growth Rate: 0
U2OS [1]; [7]
  Growth Rate: 0
U2OS [2]; [8]
  Population Apoptotic (%): 26%
  Population Fragmented Nuclei (%): 13%
  Population Healthy Nuclei (%): 69%
  Population Hoechst High Intensity Objects (%): 4%
  Population Membrane Permeable-Phenotype (%): 15%
  Population Mitochondria Different-Phenotype (%): 17%
  Population Mitotic Cells (%): 73%
  Population Normal (%): 95%
  Population Pyknosed Nuclei (%): 16%
  Population Tubulin-Different-Phenotype (%): 39%
  Total Cell Count: 140
U2OS [2]; [9]
  Population Apoptotic (%): 14%
  Population Fragmented Nuclei (%): 11%
  Population Healthy Nuclei (%): 80%
  Population Hoechst High Intensity Objects (%): 15%
  Population Membrane Permeable-Phenotype (%): 21%
  Population Mitochondria Different-Phenotype (%): 31%
  Population Mitotic Cells (%): 85%
  Population Normal (%): 84%
  Population Pyknosed Nuclei (%): 7%
  Population Tubulin-Different-Phenotype (%): 37%
  Total Cell Count: 143
U2OS [2]; [10]
  Population Apoptotic (%): 40%
  Population Fragmented Nuclei (%): 18%
  Population Healthy Nuclei (%): 61%
  Population Hoechst High Intensity Objects (%): 3%
  Population Membrane Permeable-Phenotype (%): 22%
  Population Mitochondria Different-Phenotype (%): 26%
  Population Mitotic Cells (%): 60%
  Population Normal (%): 96%
  Population Pyknosed Nuclei (%): 19%
  Population Tubulin-Different-Phenotype (%): 31%
  Total Cell Count: 144
U2OS [2]; [11]
  Population Apoptotic (%): 18%
  Population Fragmented Nuclei (%): 19%
  Population Healthy Nuclei (%): 63%
  Population Hoechst High Intensity Objects (%): 13%
  Population Membrane Permeable-Phenotype (%): 10%
  Population Mitochondria Different-Phenotype (%): 47%
  Population Mitotic Cells (%): 81%
  Population Normal (%): 86%
  Population Pyknosed Nuclei (%): 17%
  Population Tubulin-Different-Phenotype (%): 25%
  Total Cell Count: 109
U2OS [2]; [12]
  Population Apoptotic (%): 82%
  Population Fragmented Nuclei (%): 13%
  Population Healthy Nuclei (%): 75%
  Population Hoechst High Intensity Objects (%): 5%
  Population Membrane Permeable-Phenotype (%): 23%
  Population Mitochondria Different-Phenotype (%): 34%
  Population Mitotic Cells (%): 17%
  Population Normal (%): 94%
  Population Pyknosed Nuclei (%): 10%
  Population Tubulin-Different-Phenotype (%): 38%
  Total Cell Count: 200
U2OS [2]; [13]
  Population Apoptotic (%): 55%
  Population Fragmented Nuclei (%): 11%
  Population Healthy Nuclei (%): 80%
  Population Hoechst High Intensity Objects (%): 8%
  Population Membrane Permeable-Phenotype (%): 22%
  Population Mitochondria Different-Phenotype (%): 36%
  Population Mitotic Cells (%): 44%
  Population Normal (%): 91%
  Population Pyknosed Nuclei (%): 8%
  Population Tubulin-Different-Phenotype (%): 36%
  Total Cell Count: 166
U2OS [2]; [14]
  Population Apoptotic (%): 64%
  Population Fragmented Nuclei (%): 22%
  Population Healthy Nuclei (%): 45%
  Population Hoechst High Intensity Objects (%): 9%
  Population Membrane Permeable-Phenotype (%): 29%
  Population Mitochondria Different-Phenotype (%): 43%
  Population Mitotic Cells (%): 35%
  Population Normal (%): 90%
  Population Pyknosed Nuclei (%): 32%
  Population Tubulin-Different-Phenotype (%): 41%
  Total Cell Count: 174
U2OS [2]; [15]
  Population Apoptotic (%): 78%
  Population Fragmented Nuclei (%): 12%
  Population Healthy Nuclei (%): 52%
  Population Hoechst High Intensity Objects (%): 17%
  Population Membrane Permeable-Phenotype (%): 24%
  Population Mitochondria Different-Phenotype (%): 41%
  Population Mitotic Cells (%): 21%
  Population Normal (%): 82%
  Population Pyknosed Nuclei (%): 34%
  Population Tubulin-Different-Phenotype (%): 27%
  Total Cell Count: 118
Fibroblast; [3]
  Growth Rate: 0
Fibroblast; [4]
  Growth Rate: 0
Fibroblast; [5]
  Growth Rate: 0
Fibroblast; [6]
  Growth Rate: 0
Fibroblast; [7]
  Growth Rate: 0
HEK-293T; [4]
  Growth Rate: 0
HEK-293T; [5]
  Growth Rate: 0
HEK-293T; [6]
  Growth Rate: 0
HEK-293T; [7]
  Growth Rate: 0
